Experimental data: ChEMBL document CHEMBL1125789, “Synthesis and selective class III antiarrhythmic activity of novel N-heteroaralkyl-substituted 1-(aryloxy)-2-propanolamine and related propylamine derivatives” (J Med Chem, 1991)

What was measured:
[1] = species on record: Canis familiaris; experiment: Repolarization to reach -60mV, in canine Purkinje Fibers at a concentration of 1.0 uM at 300 ms (simulating tachycardia); type: functional, Canis lupus familiaris, Purkinje fiber
How it was run: (§1)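 Isolated canine Purkinje fiber bundles were driven by square-wave pulses 2.0 ms long at 2× threshold and equilibrated ≥1 h to steady state. Each concentration was superfused 45–60 min before recording, and action potentials were sampled at 4–6 sites per fiber in control and after drug, giving Vmax and APD to −60 mV.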

[2] = species on record: Canis familiaris; experiment: repolarization to reach -60mV, in canine Purkinje Fibers at a concentration of 0.3 uM at 1000 ms (simulating normal heart rate); type: functional, Canis lupus familiaris, Purkinje fiber
How it was run: (§2)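 Purkinje fiber bundles were stimulated with square-wave current pulses of 2.0 ms at twice threshold and equilibrated for at least 1 h, or until action potential parameters were steady. Each concentration was superfused for 45-60 min to reach steady state. Action potentials were recorded at four to six sites per fiber, under control and after drug.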

[3] = species on record: Canis familiaris; experiment: repolarization to reach -60mV, in canine Purkinje Fibers at a concentration of 1.0 uM at 1000 ms (simulating normal heart rate); type: functional, Canis lupus familiaris, Purkinje fiber; how it was run: as §2
[4] = species on record: Canis familiaris; experiment: Maximum rate of rise of the upstroke of transmembrane potential, in canine Purkinje Fibers at a concentration of 3.0 uM at 1000 ms (simulating normal heart rate); type: functional; design: unit not given here; settings: Canis lupus familiaris, Purkinje fiber; how it was run: as §1
[5] = species on record: Canis familiaris; experiment: Maximum rate of rise of the upstroke of transmembrane potential, in canine Purkinje Fibers at a concentration of 1.0 uM at 1000 ms (simulating normal heart rate); type: functional; design: unit not given here; settings: Canis lupus familiaris, Purkinje fiber; how it was run: as §1
[6] = species on record: Canis familiaris; experiment: Maximum rate of rise of the upstroke of transmembrane potential, in canine Purkinje Fibers at a concentration of 0.3 uM at 1000 ms (simulating normal heart rate); type: functional; design: unit not given here; settings: Canis lupus familiaris, Purkinje fiber; how it was run: as §1
[7] = species on record: Canis familiaris; experiment: Maximum rate of rise of the upstroke of transmembrane potential, in canine Purkinje Fibers at a concentration of 0.3 uM at 300 ms (simulating tachycardia); type: functional; design: unit not given here; settings: Canis lupus familiaris, Purkinje fiber; how it was run: as §1
[8] = species on record: Canis familiaris; experiment: Maximum rate of rise of the upstroke of transmembrane potential, in canine Purkinje Fibers at a concentration of 3.0 uM at 300 ms (simulating tachycardia); type: functional; design: unit not given here; settings: Canis lupus familiaris, Purkinje fiber; how it was run: as §1
[9] = species on record: Canis familiaris; experiment: repolarization to reach -60mV, in canine Purkinje Fibers at a concentration of 3.0 uM at 1000 ms (simulating normal heart rate); type: functional, Canis lupus familiaris, Purkinje fiber; how it was run: as §2
[10] = species on record: Canis familiaris; experiment: Maximum rate of rise of the upstroke of transmembrane potential, in canine Purkinje Fibers at a concentration of 1.0 uM at 300 ms (simulating tachycardia); type: functional; design: unit not given here; settings: Canis lupus familiaris, Purkinje fiber; how it was run: as §1
[11] = species on record: Canis familiaris; experiment: Repolarization to reach -60mV, in canine Purkinje Fibers at a concentration of 0.3 uM at 300 ms (simulating tachycardia); type: functional, Canis lupus familiaris, Purkinje fiber; how it was run: as §1
[12] = species on record: Canis familiaris; experiment: Repolarization to reach -60mV, in canine Purkinje Fibers at a concentration of 3.0 uM at 300 ms (simulating tachycardia); type: functional, Canis lupus familiaris, Purkinje fiber; how it was run: as §1
[13] = test system: Canis familiaris; experiment: Ventricular effective refractory period by the compound in open chest anesthetized dog, after iv administration at a dose of 5.0 mg/kg.; type: functional, Canis lupus familiaris, Heart; design: unit not given here
[14] = test system: Canis familiaris; experiment: Mean arterial pressure by the compound in open chest anesthetized dog, after iv administration at a dose of 5.0 mg/kg.; type: functional, Canis lupus familiaris, Artery; design: unit not given here
How it was run: (§3)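 Hemodynamics (heart rate, mean arterial pressure) recorded in pentobarbital-anesthetized (30 mg/kg iv, 5 mg/kg per h maintenance) open-chest mongrel dogs during the refractoriness study at BCL 300 ms. Readings were taken before and after iv or intraduodenal compound and expressed as change from control.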

[15] = test system: Canis familiaris; experiment: Atrial effective refractory period by the compound in open chest anesthetized dog, after iv administration at a dose of 5.0 mg/kg.; type: functional, Canis lupus familiaris, Cardiac atrium; design: unit not given here
How it was run: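 Open-chest mongrel dogs under sodium pentobarbital anesthesia (30 mg/kg iv plus 5 mg/kg per h), paced at basic cycle length 300 ms. Atrial effective refractory period was determined by electrical stimulation before and after iv or intraduodenal compound and reported as change from control.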

[16] = test system: Canis familiaris; experiment: Ventricular conduction time by the compound in open chest anesthetized dog, after iv administration at a dose of 5.0 mg/kg.; type: functional, Canis lupus familiaris, Heart; design: unit not given here
How it was run: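 Mongrel dogs were anesthetized with sodium pentobarbital (30 mg/kg iv, then 5 mg/kg per h), the chest opened, and the heart paced at BCL 300 ms. Compound was given iv or intraduodenally. Ventricular conduction time was taken as the interval between electrograms at the proximal and distal sites of the recording electrode array. 2-5 dogs per dose.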

[17] = test system: Canis familiaris; experiment: Heart beat by the compound in open chest anesthetized dog, after iv administration at a dose of 5.0 mg/kg.; type: functional, Canis lupus familiaris; design: unit not given here; how it was run: as §3
[18] = test system: Canis familiaris; experiment: Atrial conduction time by the compound in open chest anesthetized dog, after iv administration at a dose of 5.0 mg/kg.; type: functional, Canis lupus familiaris, Cardiac atrium; design: unit not given here
How it was run: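 Mongrel dogs anesthetized with sodium pentobarbital (30 mg/kg iv, then 5 mg/kg per h), chest opened, paced at BCL 300 ms. Atrial conduction time was taken as the interval between electrograms recorded at the proximal and distal sites of the atrial recording electrode array, before and after iv or intraduodenal dosing. Values are changes from control.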

| SMILES | Vmax [4] | Vmax [8] | APD [9] [%] | APD [12] [%] | other results |
| --- | --- | --- | --- | --- | --- |
| CN(Cc1ccc2ccccc2n1)C[C@H](O)COc1ccc(NS(C)(=O)=O)cc1 | -5 | 0 | 54 | 27 | APD [1]: 14%; APD [2]: 22%; APD [3]: 40%; Vmax [5]: 0; Vmax [6]: 9; Vmax [7]: -4; Vmax [10]: -3; APD [11]: 13% |
| CS(=O)(=O)Nc1ccc(OCC(O)CN2CCN(c3ncccn3)CC2)cc1 (stereo not given) | -17 | -12 | 23 | 15 | – |
| CN(Cc1ccc2ccccc2n1)CC(O)COc1ccc(-n2ccnc2)cc1 (stereo not given) | -15 | -11 | 39 | 10 | – |
| CN(Cc1ccc2cc(Cl)ccc2n1)CC(O)COc1ccc(NS(C)(=O)=O)cc1 (stereo not given) | 0 | -2 | 65 | 29 | – |
| CN(Cc1cc2ccccc2o1)CC(O)COc1ccc(NS(C)(=O)=O)cc1 (stereo not given) | 4 | 16 | 47 | 16 | – |
| CS(=O)(=O)Nc1ccc(OCC(O)CN2CCN(c3ccccn3)CC2)cc1 (stereo not given) | 9 | 12 | 53 | 24 | – |
| CN(Cc1ccc2cc(NS(C)(=O)=O)ccc2n1)CC(O)COc1ccc(NS(C)(=O)=O)cc1 (stereo not given) | -6 | -1 | 66 | 18 | APD [1]: 17%; APD [2]: 42%; APD [3]: 55%; Vmax [5]: -10; Vmax [6]: -12; Vmax [7]: -2; Vmax [10]: -4; APD [11]: 13% |
| CN(Cc1ccc2ccccc2n1)CC(O)COc1ccc([N+](=O)[O-])cc1 (stereo not given) | 0 | -10 | 63 | 27 | – |
| Cc1nc2ccccc2nc1CN(C)CC(O)COc1ccc(NS(C)(=O)=O)cc1 (stereo not given) | 7 | 3 | 17 | 11 | – |
| CC(C)N(Cc1ccc2ccccc2n1)CC(O)COc1ccc(NS(C)(=O)=O)cc1 (stereo not given) | -10 | -11 | 49 | 30 | – |
| O=[N+]([O-])c1ccc(OCC(O)CN2CCN(c3ccccn3)CC2)cc1 (stereo not given) | 8 | -19 | 29 | 15 | VERP [13]: 25; MBP [14]: -33; AERP [15]: 69; VCT [16]: -7; HR [17]: -33; ACT [18]: 16 |
| CN(Cc1nc2ccccc2n1C)CC(O)COc1ccc(NS(C)(=O)=O)cc1 (stereo not given) | 7 | 4 | 19 | 12 | – |
